Measurements: ChEMBL document CHEMBL4041461, “Discovery of 6,7-dihydro-3H-pyrano[4,3-c]isoxazol-3-ones as a new class of pathogen specific anti-leptospiral agents” (Eur J Med Chem, 2017)
≈ marks a conversion by molar mass, not a printed value. Calls of active or inactive are those of the source. No cut-off for these calls is given here.

Legend:
[1] = test system: Leptospira interrogans serovar Autumnalis; assay: Antibacterial activity against Leptospira interrogans serovar Autumnalis N2 at 31.25 ug/mL after 2 hrs by micro dilution assay; assay type: functional
Outline: (§1)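 Preliminary screen by broth microdilution against L. interrogans serovar Autumnalis strain N2, each compound at 500, 250, 125, 62.5 and 31.25 µg/mL. Growth at each concentration was scored as resistance (R) or inhibition (I), and the MIC was taken from these scores. Triplicates.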

[2] = test system: Leptospira interrogans serovar Autumnalis; assay: Antibacterial activity against Leptospira interrogans serovar Autumnalis N2 at 125 ug/mL after 2 hrs by micro dilution assay; assay type: functional; outline: as §1
[3] = test system: Leptospira interrogans serovar Autumnalis; assay: Antibacterial activity against Leptospira interrogans serovar Autumnalis N2 at 250 ug/mL after 2 hrs by micro dilution assay; assay type: functional; outline: as §1
[4] = test system: Leptospira interrogans serovar Autumnalis; assay: Antibacterial activity against Leptospira interrogans serovar Autumnalis N2 at 62.5 ug/mL after 2 hrs by micro dilution assay; assay type: functional; outline: as §1
[5] = test system: Leptospira interrogans serovar Autumnalis; assay: Antibacterial activity against Leptospira interrogans serovar Autumnalis N2 at 500 ug/mL after 2 hrs by micro dilution assay; assay type: functional; outline: as §1
[6] = Antibacterial activity against Leptospira interrogans serovar Bataviae Swart after 2 hrs by micro dilution assay; assay type: functional
[7] = (§2) Antibacterial activity against Leptospira interrogans serovar Semaranga after 2 hrs by micro dilution assay; assay type: functional
[8] = Antibacterial activity against Leptospira interrogans serovar Pyrogenes Salinem after 2 hrs by micro dilution assay; assay type: functional
[9] = Antibacterial activity against Leptospira interrogans serovar Javanica Poi after 2 hrs by micro dilution assay; assay type: functional
[10] = Antibacterial activity against Leptospira interrogans serovar Pomona after 2 hrs by micro dilution assay; assay type: functional
[11] = Antibacterial activity against Leptospira interrogans serovar Grippotyphosa Moskva V after 2 hrs by micro dilution assay; assay type: functional
[12] = Antibacterial activity against Leptospira interrogans serovar Icterohaemorrhagiae RGA after 2 hrs by micro dilution assay; assay type: functional
[13] = Antibacterial activity against Leptospira interrogans serovar Canicola Hond Utrecht IV after 2 hrs by micro dilution assay; assay type: functional
[14] = Antibacterial activity against Leptospira interrogans serovar Ballum Mus 127 after 2 hrs by micro dilution assay; assay type: functional; settings: Mus 127, 2 h
[15] = Antibacterial activity against Leptospira interrogans serovar Hebdomadis after 2 hrs by micro dilution assay; assay type: functional
[16] = Antibacterial activity against Leptospira interrogans serovar Hardjo Hardjoprajitno after 2 hrs by micro dilution assay; assay type: functional
[17] = Antibacterial activity against Leptospira interrogans serovar Australis Ballico after 2 hrs by micro dilution assay; assay type: functional
[18] = Antibacterial activity against Leptospira interrogans serovar Autumnalis N2 after 2 hrs by micro dilution assay; assay type: functional; settings: N2, 2 h
THP-1 [19] = assay: Induction of cell death in human THP1 cells at >= 75 ug/mL after 12 hrs by propidium iodide staining based confocal laser scanning microscopic method; settings: thp-1, 12 h
Outline: (§3)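 THP-1 cells were exposed for 12 h to a range of concentrations, then stained with propidium iodide. PI-positive apoptotic and necrotic cells were counted manually and expressed as a percentage. Controls were untreated cells and tert-butylhydroperoxide. Mean ± SD of triplicates.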

Leptospira interrogans [20] = assay: as §2; assay type: functional
THP-1 [21] = assay: Cytotoxicity against human THP1 cells assessed as cell growth inhibition upto 25 ug/mL after 24 hrs by MTT assay; assay type: cell-based; settings: thp-1, 24 h
[22] = Antibacterial activity against Leptospira interrogans serovar Canicola PAI-1 infected cyclophosphamide-treated BALB/c mouse assessed as mouse survival at 20 mg/kg, ip administered once daily for 3 days; assay type: functional; settings: PAI-1, ip, 72 h
Outline: (§4)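 Cyclophosphamide-treated (Cy-)BALB/c mice were challenged with pathogenic Leptospira Canicola. They were dosed once daily for 3 days at 5, 10 or 20 mg/kg. Controls were untreated mice and doxycycline at 5 mg/kg once daily. Survival was recorded to the end of the study period. Kidneys were checked by 16S qPCR and by re-isolation in EMJH semi-solid medium.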

Leptospira interrogans [23] = assay: Inhibition of Leptospira rRNA gene amplification assessed as thresholod cycle by SYBR Green dye-based RT-qPCR method (reference value: 11.3)
[24] = test system: Leptospira interrogans serovar Canicola; assay: Antibacterial activity against Leptospira interrogans serovar Canicola PAI-1 infected cyclophosphamide-treated BALB/c mouse assessed as inhibition of bacterial renal colonization at 20 mg/kg,ip using EMJH semi solid medium; assay type: functional, organism-based
Outline: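 Kidneys came from infected cyclophosphamide-treated BALB/c mice dosed once daily for 3 days, including at 20 mg/kg, alongside untreated infected controls. Leptospires were re-isolated by culturing kidney material in semi-solid EMJH medium.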

[25] = (§5) Antibacterial activity against Leptospira interrogans serovar Canicola PAI-1 infected cyclophosphamide-treated BALB/c mouse assessed as mouse survival at 5 mg/kg, ip administered once daily for 3 days; assay type: functional; settings: PAI-1, ip, 72 h; outline: as §4
[26] = test system: Leptospira interrogans serovar Canicola; assay: Antibacterial activity against Leptospira interrogans serovar Canicola PAI-1 infected cyclophosphamide-treated BALB/c mouse assessed as inhibition of bacterial renal colonization at 20 mg/kg,ip by RT-qPCR analysis; assay type: functional, organism-based
Outline: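 Cyclophosphamide-treated BALB/c mice were infected with pathogenic serovar Canicola, then dosed once daily for 3 days at 5, 10 or 20 mg/kg. Controls were untreated mice and doxycycline at 5 mg/kg once daily. Leptospiral load in kidney tissue was measured by qPCR for renal colonization.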

THP-1 [27] = assay: Cytotoxicity against human THP1 cells assessed as cell growth inhibition at >=75 ug/mL after 24 hrs by MTT assay; assay type: cell-based; settings: thp-1, 24 h
THP-1 [28] = assay: Induction of cell death in human THP1 cells upto 25 ug/mL after 12 hrs by propidium iodide staining based confocal laser scanning microscopic method; settings: thp-1, 12 h; outline: as §3
[29] = test system: Leptospira interrogans serovar Canicola; assay: as §5; assay type: functional; outline: as §4

SMILES | Activity [1] | Activity [2] | Activity [3] | Activity [4] | Activity [5] | MIC [6] | MIC [7] | MIC [8] | MIC [9] | MIC [10] | MIC [11] | MIC [12] | MIC [13] | MIC [14] | MIC [15] | MIC [16] | MIC [17] | MIC [18] | also measured
CC1(C)CC(=O)c2c(cc3ccccc3c2O)O1 | inactive | inactive | inactive | inactive | Active |  |  |  |  |  |  |  |  |  |  |  |  |  | 
CC1(C)CC2=NOC(=O)C2=C(c2cccc3ccccc23)O1 | inactive | inactive | Active | inactive | Active | 125 µg/mL (≈ 426 µM) | 500 µg/mL (≈ 1700 µM) | 500 µg/mL (≈ 1700 µM) | 500 µg/mL (≈ 1700 µM) | 500 µg/mL (≈ 1700 µM) | 250 µg/mL (≈ 852 µM) | 250 µg/mL (≈ 852 µM) | 250 µg/mL (≈ 852 µM) | 125 µg/mL (≈ 426 µM) | 250 µg/mL (≈ 852 µM) | 500 µg/mL (≈ 1700 µM) | 125 µg/mL (≈ 426 µM) | 250 µg/mL (≈ 852 µM) | 
CC1(C)CC2=NOC(=O)C2=C(c2cccs2)O1 | inactive | inactive | Active | inactive | Active | 250 µg/mL (≈ 1000 µM) |  | 125 µg/mL (≈ 501 µM) | 250 µg/mL (≈ 1000 µM) | 250 µg/mL (≈ 1000 µM) | 250 µg/mL (≈ 1000 µM) | 250 µg/mL (≈ 1000 µM) | 62.5 µg/mL (≈ 251 µM) | 250 µg/mL (≈ 1000 µM) | 250 µg/mL (≈ 1000 µM) | 250 µg/mL (≈ 1000 µM) | 250 µg/mL (≈ 1000 µM) | 250 µg/mL (≈ 1000 µM) | Activity (THP-1 [19]): Toxic; MIC (Leptospira interrogans [20]): inactive; Activity (THP-1 [21]): Non-Toxic; survival at 20 mg/kg [22]: 95%; Activity (Leptospira interrogans [23]): 18.5; inhibition [24]: Active; survival at 5 mg/kg [25]: 20%; inhibition [26]: Active; Activity (THP-1 [27]): Toxic; Activity (THP-1 [28]): Non-Toxic
COc1cc(OC)c2c(O)c3c(cc2c1)OC(C)(C)CC3=O | inactive | inactive | inactive | inactive | inactive |  |  |  |  |  |  |  |  |  |  |  |  |  | 
C[C@H]1c2cccc(O)c2C(=O)C2=C(O)[C@]3(O)C(=O)C(C(N)=O)=C(O)[C@@H](N(C)C)[C@@H]3[C@@H](O)[C@@H]21.O [DOXYCYCLINE] | inactive | inactive | Active | inactive | Active | 100 µg/mL | 100 µg/mL | 200 µg/mL | 200 µg/mL | 100 µg/mL | 200 µg/mL | 200 µg/mL | 200 µg/mL | 100 µg/mL | 200 µg/mL | 100 µg/mL | 200 µg/mL | 200 µg/mL | Activity [29]: Active
CC1CC(=O)c2c(cc3ccccc3c2O)O1 (configuration not stated) | inactive | inactive | Active | inactive | Active |  |  |  |  |  |  |  |  |  |  |  |  |  | 
COc1cc(OC)c2c(O)c3c(cc2c1)OC(C)CC3=O (configuration not stated) | inactive | inactive | inactive | inactive | inactive |  |  |  |  |  |  |  |  |  |  |  |  |  | 
CC1=C2C(=O)ON=C2CC(C)(C)O1 | inactive | inactive | inactive | inactive | Active | 250 µg/mL (≈ 1380 µM) | 500 µg/mL (≈ 2760 µM) | 250 µg/mL (≈ 1380 µM) | 500 µg/mL (≈ 2760 µM) | 250 µg/mL (≈ 1380 µM) | 500 µg/mL (≈ 2760 µM) | 125 µg/mL (≈ 690 µM) | 250 µg/mL (≈ 1380 µM) | 500 µg/mL (≈ 2760 µM) | 250 µg/mL (≈ 1380 µM) | 500 µg/mL (≈ 2760 µM) | 500 µg/mL (≈ 2760 µM) | 500 µg/mL (≈ 2760 µM) | 
CC1(C)CC2=NOC(=O)C2=C(c2ccccc2Cl)O1 | inactive | inactive | inactive | inactive | inactive |  |  |  |  |  |  |  |  |  |  |  |  |  | 
